Assay results reported in ChEMBL document CHEMBL2163244, “Structure-guided design, synthesis and biological evaluation of novel DNA ligase inhibitors with in vitro and in vivo anti-staphylococcal activity” (Bioorg Med Chem Lett, 2012).
pIC50, pKd: −log10 of the molar value. Converted amounts (≈) assume the structure as drawn. The source made the active and inactive calls. No cut-off for these calls is given here.

Assays:
[1] = target: T1, Dihydrofolate reductase (Homo sapiens) (UniProt P00374); assay: Inhibition of human DHFR
T1 sequence (whole entry): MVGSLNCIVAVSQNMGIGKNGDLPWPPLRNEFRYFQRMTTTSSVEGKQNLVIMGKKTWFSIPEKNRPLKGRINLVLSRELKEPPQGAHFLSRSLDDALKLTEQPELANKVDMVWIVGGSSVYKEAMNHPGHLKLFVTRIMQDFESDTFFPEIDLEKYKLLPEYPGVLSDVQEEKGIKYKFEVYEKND

[2] = target: DNA ligase 1 (Homo sapiens) (UniProt P18858); assay: Inhibition of human DNA Ligase 1
Chain of DNA ligase 1 (Homo sapiens) (P18858 whole entry): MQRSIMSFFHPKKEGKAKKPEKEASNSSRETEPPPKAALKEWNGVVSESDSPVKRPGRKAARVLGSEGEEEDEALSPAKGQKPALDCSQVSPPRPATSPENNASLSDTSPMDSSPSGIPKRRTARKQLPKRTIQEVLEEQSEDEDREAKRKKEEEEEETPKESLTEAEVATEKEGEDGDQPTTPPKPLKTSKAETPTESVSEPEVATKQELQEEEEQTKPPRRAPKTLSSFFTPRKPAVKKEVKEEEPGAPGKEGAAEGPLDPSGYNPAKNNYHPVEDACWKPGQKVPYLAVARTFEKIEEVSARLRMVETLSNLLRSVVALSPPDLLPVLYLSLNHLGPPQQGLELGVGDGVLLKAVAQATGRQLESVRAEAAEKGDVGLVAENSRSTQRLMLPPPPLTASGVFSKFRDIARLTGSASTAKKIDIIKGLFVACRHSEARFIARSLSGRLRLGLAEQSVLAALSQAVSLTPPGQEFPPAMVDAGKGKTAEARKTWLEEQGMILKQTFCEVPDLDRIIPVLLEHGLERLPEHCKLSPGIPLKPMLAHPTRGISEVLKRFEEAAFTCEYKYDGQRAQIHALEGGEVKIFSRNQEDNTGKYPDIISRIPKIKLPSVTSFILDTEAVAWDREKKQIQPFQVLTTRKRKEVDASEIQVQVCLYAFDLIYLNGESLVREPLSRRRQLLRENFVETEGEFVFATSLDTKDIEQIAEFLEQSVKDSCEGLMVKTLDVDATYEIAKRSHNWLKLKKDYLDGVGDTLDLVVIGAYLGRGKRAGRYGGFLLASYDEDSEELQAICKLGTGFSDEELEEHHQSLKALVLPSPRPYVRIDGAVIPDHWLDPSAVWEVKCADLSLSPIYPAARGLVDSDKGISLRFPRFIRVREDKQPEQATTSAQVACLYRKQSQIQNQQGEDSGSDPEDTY

[3] = system: Haemophilus influenzae; assay: Antibacterial activity against wild type Haemophilus influenzae A921 by CLSI dilution method; format: functional
[4] = system: Staphylococcus aureus; assay: Antibacterial activity against wild type Staphylococcus aureus ATCC 29213 by CLSI dilution method; format: functional
[5] = Inhibition of Streptococcus pneumoniae NAD-dependent DNA ligase assessed as equilibrium dissociation constant
[6] = Inhibition of Escherichia coli NAD-dependent DNA ligase
[7] = system: Streptococcus pneumoniae; assay: Antibacterial activity against wild type Streptococcus pneumoniae A-216 by CLSI dilution method; format: functional
[8] = system: Escherichia coli; assay: Antibacterial activity against tolC/rfaC-deficient Escherichia coli; format: functional
[9] = system: Escherichia coli; assay: Antibacterial activity against tolC/rfaC-deficient Escherichia coli harboring ligA251 mutant; format: functional
How it was run: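 MIC read-out. The E. coli strain carries only the ligA251 allele (L15F exchange), which gives more than 20-fold reduced ligation activity and sensitizes it to LigA inhibitors.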

[10] = target: T1, Dihydrofolate reductase (Homo sapiens); assay: Inhibition of human DHFR at 25 uM
[11] = target: DNA ligase 1 (Homo sapiens) (UniProt P18858); assay: Inhibition of human DNA Ligase 1 at 25 uM
[12] = target: DNA ligase (Staphylococcus aureus, UniProt Q9AIU7); assay: Inhibition of Staphylococcus aureus NAD-dependent DNA ligase
Chain of DNA ligase (Q9AIU7 whole entry): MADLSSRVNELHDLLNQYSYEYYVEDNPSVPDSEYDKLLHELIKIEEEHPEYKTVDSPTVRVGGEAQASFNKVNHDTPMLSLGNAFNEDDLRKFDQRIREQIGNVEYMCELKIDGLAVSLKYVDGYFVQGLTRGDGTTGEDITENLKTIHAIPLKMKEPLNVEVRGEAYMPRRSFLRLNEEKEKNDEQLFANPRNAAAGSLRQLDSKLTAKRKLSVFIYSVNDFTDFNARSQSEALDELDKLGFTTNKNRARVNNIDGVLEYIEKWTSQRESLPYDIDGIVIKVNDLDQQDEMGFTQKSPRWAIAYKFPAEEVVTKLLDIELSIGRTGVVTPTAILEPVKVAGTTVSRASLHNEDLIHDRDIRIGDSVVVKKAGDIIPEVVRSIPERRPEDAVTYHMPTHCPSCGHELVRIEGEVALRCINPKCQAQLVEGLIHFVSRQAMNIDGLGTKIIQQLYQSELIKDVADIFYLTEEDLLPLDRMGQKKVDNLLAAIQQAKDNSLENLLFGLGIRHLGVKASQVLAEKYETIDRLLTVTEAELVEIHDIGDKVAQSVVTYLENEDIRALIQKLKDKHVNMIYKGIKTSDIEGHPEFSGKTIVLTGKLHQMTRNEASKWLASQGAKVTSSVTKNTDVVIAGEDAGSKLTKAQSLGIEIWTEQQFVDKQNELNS

Row | SMILES | inhibition [1] | inhibition [2] | MIC [3] [µg/mL] | MIC [4] [µg/mL] | pKd [5] | pIC50 [6] | MIC [7] [µg/mL] | MIC [8] [µg/mL] | MIC [9] [µg/mL] | inhibition [10] | inhibition [11] | pIC50 [12]
1 | NC(=O)c1cc2c(N3CC(O)C3)c(Br)c(C(F)(F)F)nc2nc1N | inactive | inactive | 4 (≈ 9.85 µM) | 16 (≈ 39.4 µM) | 7.37 | 6.30 | > 16 | 4 (≈ 9.85 µM) | 0.125 (≈ 0.308 µM) | – | – | –
2 | NC(=O)c1cc2cc(Br)c(C3CCCC3)nc2nc1N | inactive | inactive | > 16 | > 16 | 6.74 | 6.30 | > 16 | > 16 | 4 (≈ 11.9 µM) | – | – | –
3 | NC(=O)c1cc2ccc(C(F)(F)F)nc2nc1N | inactive | inactive | 0.5 (≈ 1.95 µM) | 8 (≈ 31.2 µM) | 7.00 | 6.30 | > 16 | 16 (≈ 62.5 µM) | 0.125 (≈ 0.488 µM) | – | – | –
4 | NC(=O)c1cc2c(CCO)cc(C(F)(F)F)nc2nc1N | inactive | inactive | 1 (≈ 3.33 µM) | > 16 | 6.37 | 5.00 | > 16 | > 16 | 1 (≈ 3.33 µM) | – | – | –
5 | NC(=O)c1cc2c(N3CCC(O)CC3)c(Br)c(C(F)(F)F)nc2nc1N | inactive | inactive | > 16 | > 16 | 7.41 | 6.15 | 16 (≈ 36.8 µM) | 8 (≈ 18.4 µM) | 0.25 (≈ 0.576 µM) | – | – | –
6 | COc1nc2nc(N)nc(N)c2nc1C | – | – | – | – | – | 4.60 | – | > 16 | 2 (≈ 9.7 µM) | inactive | inactive | 5.60
7 | NC(=O)c1cc2c(N3CC[C@@H](O)C3)c(Br)c(C(F)(F)F)nc2nc1N | inactive | inactive | 8 (≈ 19 µM) | 8 (≈ 19 µM) | 7.51 | 6.15 | 8 (≈ 19 µM) | 4 (≈ 9.52 µM) | 0.125 (≈ 0.297 µM) | – | – | –
8 | NC(=O)c1cc2cc(CCc3ccccc3)c(C(F)(F)F)nc2nc1N | inactive | inactive | > 16 | > 16 | 5.92 | < 5.00 | > 16 | > 16 | 32 (≈ 88.8 µM) | – | – | –
9 | NC(=O)c1cc2cc(C3CC3)c(C(F)(F)F)nc2nc1N | inactive | inactive | 0.5 (≈ 1.69 µM) | 1 (≈ 3.38 µM) | 7.08 | 6.40 | 16 (≈ 54 µM) | 2 (≈ 6.75 µM) | 0.125 (≈ 0.422 µM) | – | – | –
10 | NC(=O)c1cc2c(-c3ccccc3)cc(C(F)(F)F)nc2nc1N | inactive | inactive | 8 (≈ 24.1 µM) | > 16 | 6.63 | 5.60 | > 16 | 32 (≈ 96.3 µM) | 0.5 (≈ 1.5 µM) | – | – | –
11 | CC(C)(C)OC(=O)N1CC(c2nc3nc(N)c(C(N)=O)cc3cc2Br)C1 | inactive | inactive | > 16 | > 16 | 5.58 | < 5.30 | > 16 | > 16 | – | – | – | –
12 | CN(CCO)c1c(Br)c(C(F)(F)F)nc2nc(N)c(C(N)=O)cc12 | inactive | inactive | 4 (≈ 9.8 µM) | 8 (≈ 19.6 µM) | 7.24 | 6.15 | 8 (≈ 19.6 µM) | > 16 | 0.5 (≈ 1.22 µM) | – | – | –
13 | C=CCc1c(Cl)nc2nc(N)c(C(N)=O)cc2c1C | inactive | inactive | 4 (≈ 14.5 µM) | 8 (≈ 28.9 µM) | 6.94 | 6.10 | > 16 | 8 (≈ 28.9 µM) | 0.125 (≈ 0.452 µM) | – | – | –
14 | NC(=O)c1cc2cc(CO)c(C(F)(F)F)nc2nc1N | inactive | inactive | 2 (≈ 6.99 µM) | > 16 | 6.41 | 6.30 | > 16 | > 16 | 2 (≈ 6.99 µM) | – | – | –
15 | Cc1c(Cc2ccccc2)c(Cl)nc2nc(N)c(C(N)=O)cc12 | inactive | inactive | 2 (≈ 6.12 µM) | 4 (≈ 12.2 µM) | 6.97 | 6.30 | 4 (≈ 12.2 µM) | 4 (≈ 12.2 µM) | 0.125 (≈ 0.383 µM) | – | – | –
16 | NC(=O)c1cc2c3c(c(Cl)nc2nc1N)CC3 | inactive | inactive | 8 (≈ 32.2 µM) | 16 (≈ 64.3 µM) | 6.82 | 6.22 | > 16 | 8 (≈ 32.2 µM) | 0.25 (≈ 1.01 µM) | – | – | –
17 | NC(=O)c1cc2cc(C3CCCC3)c(C(F)(F)F)nc2nc1N | inactive | inactive | 16 (≈ 49.3 µM) | > 16 | 6.82 | 5.60 | 16 (≈ 49.3 µM) | > 16 | 4 (≈ 12.3 µM) | – | – | –
18 | CC(C)(C)c1nc2nc(N)c(C(N)=O)cc2cc1Br | inactive | inactive | 2 (≈ 6.19 µM) | 4 (≈ 12.4 µM) | 7.11 | 6.52 | 8 (≈ 24.8 µM) | 8 (≈ 24.8 µM) | 0.25 (≈ 0.774 µM) | – | – | –
19 | COCCc1cc(C(F)(F)F)nc2nc(N)c(C(N)=O)cc12 | inactive | inactive | 4 (≈ 12.7 µM) | > 16 | 6.34 | 5.00 | > 16 | > 16 | 2 (≈ 6.36 µM) | – | – | –
20 | NC(=O)c1cc2c(N3CC[C@@H](N)C3)c(Br)c(C(F)(F)F)nc2nc1N | inactive | inactive | 8 (≈ 19.1 µM) | > 16 | 7.07 | 6.00 | > 16 | > 16 | 1 (≈ 2.39 µM) | – | – | –
21 | CCc1cc2cc(C(N)=O)c(N)nc2nc1C(F)(F)F | inactive | inactive | 2 (≈ 7.04 µM) | 4 (≈ 14.1 µM) | 7.12 | 6.22 | > 16 | 8 (≈ 28.1 µM) | 0.25 (≈ 0.88 µM) | – | – | –
22 | NC(=O)c1cc2cc(Cc3ccccc3)c(C(F)(F)F)nc2nc1N | inactive | inactive | 4 (≈ 11.6 µM) | > 16 | 6.85 | 6.10 | > 16 | 16 (≈ 46.2 µM) | 0.125 (≈ 0.361 µM) | – | – | –
23 | CC(C)(OCc1ccccc1)c1nc2nc(N)c(C(N)=O)cc2cc1Br | inactive | inactive | > 16 | > 16 | 5.37 | < 5.30 | > 16 | > 16 | 8 (≈ 19.3 µM) | – | – | –
24 | Cc1cc(C(F)(F)F)nc2nc(N)c(C(N)=O)cc12 | inactive | inactive | 0.5 (≈ 1.85 µM) | 8 (≈ 29.6 µM) | 7.32 | 6.30 | > 16 | 4 (≈ 14.8 µM) | 0.25 (≈ 0.925 µM) | – | – | –
25 | Nc1ccc2c(Cl)cc(C(F)(F)F)nc2n1 | – | – | – | – | – | 4.60 | – | – | – | – | – | –
26 | NCc1cc(C(F)(F)F)nc2nc(N)c(C(N)=O)cc12 | inactive | inactive | 4 (≈ 14 µM) | > 16 | 6.99 | 5.60 | > 16 | > 16 | 1 (≈ 3.51 µM) | – | – | –
27 | Cc1cc2cc(C(N)=O)c(N)nc2nc1C(F)(F)F | inactive | inactive | 0.25 (≈ 0.925 µM) | 4 (≈ 14.8 µM) | 7.32 | 6.30 | 8 (≈ 29.6 µM) | 0.5 (≈ 1.85 µM) | 0.063 (≈ 0.233 µM) | – | – | –
28 | CC(C)c1cc2cc(C(N)=O)c(N)nc2nc1C(F)(F)F | inactive | inactive | 8 (≈ 26.8 µM) | 16 (≈ 53.6 µM) | 6.82 | 6.10 | > 16 | > 16 | 1 (≈ 3.35 µM) | – | – | –
29 | C=Cc1cc2cc(C(N)=O)c(N)nc2nc1C(F)(F)F | inactive | inactive | 1 (≈ 3.54 µM) | 2 (≈ 7.09 µM) | 7.05 | 6.40 | > 16 | 8 (≈ 28.3 µM) | 0.125 (≈ 0.443 µM) | – | – | –
30 | Cc1c(Cc2ccncc2)c(Cl)nc2nc(N)c(C(N)=O)cc12 | inactive | inactive | 2 (≈ 6.1 µM) | > 16 | 6.93 | 6.00 | 8 (≈ 24.4 µM) | > 16 | 0.25 (≈ 0.763 µM) | – | – | –
